ChEMBL document CHEMBL1125085, “Synthesis and anticonvulsant activity of some new 2-substituted 3-aryl-4(3H)-quinazolinones” (J Med Chem, 1990)

Tests used:
Mus musculus [1] = assay: Subcutaneous metrazole (scMet) test was conducted and median effective dose was determined at the time of peak anticonvulsant and sedative effect; assay type: functional; settings: sc
In short: (§1)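 Pentylenetetrazol (85 mg/kg in mice, 70 mg/kg in rats) was given subcutaneously in the posterior midline as a 0.5% solution. Compounds were in 30% PEG 400, dosed ip in male Carworth Farms no. 1 mice, or orally in mice and Sprague-Dawley rats. ED50 was read at time of peak effect, using groups of 8–16 animals and ≥3 doses giving 10–90% protection. Probit analysis gave 95% confidence intervals.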

Mus musculus [2] = assay: Rotarod test was used to evaluate neurotoxicity in mice. Toxicity values are reported after 0.5 h.,toxicity at 300 mg/kg; Toxic; assay type: organism-based; design: dose 300 mg/kg; settings: in vivo
Mus musculus [3] = assay: Subcutaneous metrazole (scMet) test was conducted and median effective dose was determined at the time of peak anticonvulsant and sedative effect.; assay type: functional; settings: sc; in short: as §1
Mus musculus [4] = species: Mus musculus; assay: Time taken to reach peak activity was reported.; assay type: functional
[5] = Median toxic dose was measured at time of peak neurologic deficit.; assay type: organism-based; settings: mouse, in vivo
In short: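 Mice dosed ip in 30% PEG 400. Minimal neurotoxicity was scored by rotorod at the time of peak neurologic deficit. Groups of 8–16 mice were used, with at least three points in the 10–90% range, and TD50 with 95% confidence interval was derived by probit analysis.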

Mus musculus [6] = assay: Subcutaneous metrazole (scMet) test was conducted after Injecting intraperitoneally at the time of peak anticonvulsant in phase II test; assay type: functional
In short: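 Phase II testing in male Carworth Farms no. 1 mice, ip dosing in 30% PEG 400 (0.01 mL/g). Groups of 8–16 mice received a range of doses, giving at least three points in 10–90% protection. ED50 with 95% confidence interval was fitted by probit analysis at the time of peak effect. scMet used pentylenetetrazol 85 mg/kg sc.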

Mus musculus [7] = species: Mus musculus; assay: Time taken to reach peak toxicity was reported.; assay type: organism-based; settings: in vivo
[8] = Protective index is the ratio of TD50 and ED50 values obtained in the subcutaneous metrazole (scMet) test.; assay type: functional
In short: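 Protective index = TD50/ED50. Both values are medians from groups of 8–16 animals per dose, with at least three points in the 10–90% effect range, fitted by probit analysis. Each was taken at its own time of peak effect: seizure protection for ED50, neurologic deficit for TD50.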

Mus musculus [9] = assay: Anticonvulsant activity was determined in Subcutaneous metrazole (scMet) test 0.5 h after administration of 300 mg/kg in (mice/rat); no activity or toxicity up to 300 mg/kg; assay type: functional, organism-based
Mus musculus [10] = assay: Subcutaneous metrazole (scMet) test was done, 4.0 hr after administration; no activity or toxicity up to 300 mg/kg; assay type: functional, organism-based; design: dose 300 mg/kg
Mus musculus [11] = assay: Anticonvulsant activity was determined in maximal electroshock seizure test 0.5 h after administration of 300 mg/kg in (mice/rat); no activity or toxicity up to 300 mg/kg; assay type: functional, organism-based
Mus musculus [12] = assay: Anticonvulsant activity was determined in maximal electroshock seizure test 4.0 h after administration of 300 mg/kg in (mice/rat); no activity or toxicity up to 300 mg/kg; assay type: functional, organism-based
Mus musculus [13] = assay: Rotarod test was used to evaluate neurotoxicity in mice. Values are reported after 0.5 h, at 300 mg/kg; no activity or toxicity up to 300 mg/kg; assay type: organism-based; settings: in vivo
Mus musculus [14] = assay: Rotarod test was used to evaluate neurotoxicity in mice. Toxicity values are reported after 0.5 h. toxicity at 300 mg/kg; - denotes no activity observed at 300 mg/kg toxic; assay type: organism-based; settings: in vivo

Structure (SMILES): CCC1(c2ccccc2)NC(=O)N(C)C1=O (centres undefined) [MEPHENYTOIN]
- ED50 (Mus musculus [1]): 30.5 mg/kg

Structure (SMILES): O=C(Cc1nc2ccccc2c(=O)n1-c1ccc(Br)cc1)c1ccncc1
- Activity (Mus musculus [2]): Toxic

Structure (SMILES): CCC1(c2ccccc2)C(=O)NCNC1=O [PRIMIDONE]
- ED50 (Mus musculus [3]): 58.6 mg/kg

Structure (SMILES): COc1ccccc1-n1c(CC(=O)c2ccncc2)nc2ccccc2c1=O
- TPE (Mus musculus [4]): 2 h
- TD50 [5]: 370 mg/kg
- ED50 (Mus musculus [6]): 42 mg/kg
- TPE (Mus musculus [7]): 0.5 h
- PI [8]: 8.8

Structure (SMILES): Cc1ccc(-n2c(CC(=O)c3cccnc3)nc3ccccc3c2=O)cc1
- Activity (Mus musculus [9]): No activity or toxicity up to 300 mg/kg
- Activity (Mus musculus [10]): No activity or toxicity up to 300 mg/kg
- Activity (Mus musculus [11]): No activity or toxicity up to 300 mg/kg
- Activity (Mus musculus [12]): No activity or toxicity up to 300 mg/kg
- Activity (Mus musculus [13]): No activity or toxicity up to 300 mg/kg

Structure (SMILES): O=C(Cc1nc2ccccc2c(=O)n1-c1ccccc1Cl)c1cccnc1
- Activity (Mus musculus [14]): Toxic
